Test results from ChEMBL document CHEMBL5338794, “Optimization of Orally Bioavailable Antileishmanial 2,4,5-Trisubstituted Benzamides” (J Med Chem, 2023).
In brackets after ≈: the same amount, converted by molar mass.

Key:
Leishmania mexicana = assay: Antileishmanial activity against renilla luciferase-expressing Leishmania mexicana promastigotes infected in mouse J774.A1 cells assessed as inhibition of intracellular amastigotes growth incubated for 96 hrs by Renilla luciferase assay; assay type: functional, organism-based; details: J774.A1, 96 h
BJ = assay: Cytotoxicity against human BJ cells assessed as reduction in cell viability incubated for 72 hrs by Cell TiterGlo assay; assay type: functional, cell-based
[1] = Kinetic aqueous solubility of the compound in PBS at pH 7.4 incubated for 18 hrs by LC-MS analysis; assay type: physicochemical; details: read-out: Kinetic_solubility
[2] = Metabolic stability in CD-1 mouse liver microsomes assessed as half life at 1 uM and measured upto 60 mins in presence of NADPH regenerating system by LC-MS/MS analysis; assay type: ADME, Microsome; details: 1 h
Outline: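 Half-life and intrinsic clearance determined by incubation with mouse liver microsomes.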

Structure (SMILES) | EC50 (Leishmania mexicana) [µM] | EC50 (BJ) [µM] | further results
CN1CCN(c2cc(Cl)c(C(=O)Nc3cncc(-c4nc5ccccc5s4)c3)cc2[N+](=O)[O-])CC1 | 0.9 | > 30 | –
O=C(Nc1ccc(-c2ccccc2)cc1)c1cc([N+](=O)[O-])c(F)cc1Cl | 1.3 | – | –
O=C(Nc1cnc(Cl)c(Cl)c1)c1ccc(N2CCNCC2)c([N+](=O)[O-])c1 | 1.2 | – | –
Cc1ccc(NC(=O)c2cc([N+](=O)[O-])c(F)cc2Cl)cc1 | 1.2 | – | –
O=C(Nc1ccc(Cl)c(Cl)c1)c1cc([N+](=O)[O-])c(F)cc1F | 0.2 | 2.4 | –
O=C(Nc1cccnc1)c1cc([N+](=O)[O-])c(F)cc1Cl | 4.6 | – | –
Cc1ccc(-c2nc3ccccc3s2)cc1NC(=O)c1ccc(Br)cc1F | 45 | – | –
Cc1cc(Cl)c(Cl)cc1NC(=O)c1ccc(F)c([N+](=O)[O-])c1 | 2.4 | – | –
O=C(Nc1cccc(-c2ncco2)c1)c1cc([N+](=O)[O-])c(F)cc1Cl | 0.9 | – | –
O=C(Nc1ccc(F)c(Cl)c1)c1cc([N+](=O)[O-])c(F)cc1Cl | 1 | – | –
Cc1ccc(-c2nc3ccccc3s2)cc1NC(=O)c1cnccc1C#N | 51 | – | –
O=C(Nc1ccc(F)c(F)c1)c1cc([N+](=O)[O-])c(F)cc1Cl | 1.3 | – | –
Cc1ccc(-c2nc3ccccc3s2)cc1NC(=O)c1ccc(Cl)nc1 | 8.2 | – | –
O=C(Nc1cccc(-c2nccs2)c1)c1cc([N+](=O)[O-])c(N2CCNCC2)cc1Cl | 1.5 | – | –
Cc1ccc(-c2nc3ccccc3s2)cc1NC(=O)c1cc([N+](=O)[O-])c(N2CCN(C)CC2)cc1Cl | 0.8 | > 25 | solubility kinetic at 18 h [1]: < 0.3 µM; t1/2 [2]: 0.217 h
O=C(Nc1cnc(Cl)c(Cl)c1)c1cc([N+](=O)[O-])c(F)cc1Cl | 0.5 | – | –
O=C(Nc1cncc(-c2nc3ccccc3o2)c1)c1cc([N+](=O)[O-])c(F)cc1F | 0.5 | > 30 | –
O=C(Nc1ccc(Cl)c(Cl)c1)c1ccc(N2CCNCC2)nc1 | 1.4 | – | –
O=C(Nc1cncc(-c2nc3ccccc3s2)c1)c1cc([N+](=O)[O-])c(F)cc1Cl | 0.9 | 4.9 | –
O=C(Nc1cccc(Cl)c1)c1ccc(N2CCNCC2)c([N+](=O)[O-])c1 | 1.4 | – | –
O=C(Nc1cccc(-c2nccs2)c1)c1cc([N+](=O)[O-])c(F)cc1Cl | 1.3 | – | –
CN1CCN(c2cc(Cl)c(C(=O)Nc3cccc(-c4nccs4)c3)cc2[N+](=O)[O-])CC1 | 2.1 | – | –
O=C(Nc1ccc(Cl)c(Cl)c1)c1cc([N+](=O)[O-])c(F)cc1Cl | 0.9 | 4.2 | –
O=C(Nc1cncc(-c2nc3ccccc3s2)c1)c1cc([N+](=O)[O-])c(N2CCNCC2)cc1Cl | 0.6 | 15.3 | solubility kinetic at 18 h [1]: 6.3 µM (≈ 3.12 µg/mL); t1/2 [2]: 2.17 h
Cc1ccc(-c2nc3ccccc3s2)cc1NC(=O)c1cnc(Cl)cc1Cl | 9.8 | – | –

Structure (SMILES) | EC50 (Leishmania mexicana) [µM] | EC50 (BJ) [µM] | further results
N#Cc1ccc(NC(=O)c2cc([N+](=O)[O-])c(F)cc2Cl)cc1 | 1 | – | –
Cc1ccc(-c2nc3ccccc3s2)cc1NC(=O)c1cc([N+](=O)[O-])c(F)cc1Cl | 1.2 | – | –
Cc1ccc(-c2nc3ccccc3s2)cc1NC(=O)c1cc([N+](=O)[O-])c(N2CC3(COC3)C2)cc1Cl | 29 | – | –
Cc1ccc(-c2nc3ccccc3s2)cc1NC(=O)c1cc([N+](=O)[O-])c(N(C)CCN(C)C)cc1Cl | 0.4 | 6.1 | –
Cc1ccc(-c2nc3ccccc3s2)cc1NC(=O)c1cnccc1F | 27 | – | –
Cc1ccc(-c2nc3ccccc3s2)cc1NC(=O)c1cc([N+](=O)[O-])ccc1F | 64 | – | –
Cc1ccc(-c2nc3ccccc3s2)cc1NC(=O)c1cc([N+](=O)[O-])c(N2CC3(CNC3)C2)cc1Cl | 0.7 | 11.3 | –
CC(=O)Nc1cccc(NC(=O)c2cc([N+](=O)[O-])c(F)cc2Cl)c1 | 2.9 | – | –
O=C(Nc1cccc(-c2nccs2)c1)c1ccc(N2CCNCC2)c([N+](=O)[O-])c1 | 1.4 | – | –
Cc1ccc(-c2nc3ccccc3s2)cc1NC(=O)c1ccc(N2CCNCC2)c([N+](=O)[O-])c1 | 0.3 | 8.6 | –
Cc1ccc(-c2nc3ccccc3s2)cc1NC(=O)c1cnccc1O | 53 | – | –
COc1cc(Cl)ncc1C(=O)Nc1cc(-c2nc3ccccc3s2)ccc1C | 42 | – | –
O=C(Nc1cccc(-c2nccs2)c1)c1cc([N+](=O)[O-])c(F)cc1F | 0.4 | 1.5 | –
O=C(Nc1cccc(Cl)c1)c1cc([N+](=O)[O-])c(F)cc1F | 0.6 | 1.8 | –
Cc1ccc(Br)cc1NC(=O)c1cc([N+](=O)[O-])c(F)cc1Cl | 1.4 | – | –
Cc1ccc(C(F)(F)F)cc1NC(=O)c1cc([N+](=O)[O-])c(F)cc1Cl | 1.7 | – | –
Cc1ccc(-c2nc3ccccc3s2)cc1NC(=O)c1cc([N+](=O)[O-])ccc1C(F)(F)F | 56 | – | –
O=C(Nc1cccc(-c2nc3ccccc3o2)c1)c1cc([N+](=O)[O-])c(F)cc1Cl | 0.9 | > 30 | –
O=C(Nc1cccc(-c2cccnc2)c1)c1cc([N+](=O)[O-])c(F)cc1Cl | 2 | – | –
Cc1cc(Cl)c(Cl)cc1NC(=O)c1cc([N+](=O)[O-])c(F)cc1Cl | 0.8 | 4.2 | –
Cc1ccc(C)c(NC(=O)c2cc([N+](=O)[O-])c(F)cc2Cl)c1 | 2.4 | – | –
Cc1ccc(-c2nc3ccccc3s2)cc1NC(=O)c1ccc(Br)cc1Cl | 57 | – | –
O=C(Nc1ccc(Cl)c(Cl)c1)c1ccc(F)c([N+](=O)[O-])c1 | 1.1 | – | –
Cc1ccc(-c2nc3ccccc3s2)cc1NC(=O)c1cc([N+](=O)[O-])c(N2CC3(CN(C(=O)OC(C)(C)C)C3)C2)cc1Cl | 63 | – | –
Cc1ccc(-c2nc3ccccc3s2)cc1NC(=O)c1cc([N+](=O)[O-])c(NCCN)cc1Cl | 0.3 | 6.3 | –

Structure (SMILES) | EC50 (Leishmania mexicana) [µM] | EC50 (BJ) [µM] | further results
O=C(Nc1cccc(-c2ccccn2)c1)c1cc([N+](=O)[O-])c(F)cc1Cl | 1.1 | – | –
O=C(Nc1cccc(-c2ncco2)c1)c1ccc(N2CCNCC2)c([N+](=O)[O-])c1 | 3.1 | – | –
Cc1cc(Cl)c(Cl)cc1NC(=O)c1cc([N+](=O)[O-])c(F)cc1F | 0.3 | 1.3 | –
Cc1ccc(-c2nc3ccccc3s2)cc1NC(=O)c1ccc(F)c([N+](=O)[O-])c1 | 1.2 | – | –
Cc1ccc(-c2nc3ccccc3s2)cc1NC(=O)c1ccc(F)c(C(F)(F)F)c1 | 21 | – | –
Cc1ccc(-c2nc3ccccc3s2)cc1NC(=O)c1cnccc1Cl | 8.8 | – | –
O=C(Nc1ccc(F)cc1)c1cc([N+](=O)[O-])c(F)cc1Cl | 1.2 | – | –
O=C(Nc1ccc(Cl)cc1)c1cc([N+](=O)[O-])c(F)cc1Cl | 1.1 | – | –
O=C(Nc1cncc(-c2nc3ccccc3o2)c1)c1cc([N+](=O)[O-])c(F)cc1Cl | 1 | 2.9 | –
Cc1ccc(-c2nc3ccccc3s2)cc1NC(=O)c1cc([N+](=O)[O-])c(NCCNC(=O)OC(C)(C)C)cc1Cl | 0.7 | > 25 | –
Cc1ccc(-c2nc3ccccc3s2)cc1NC(=O)c1cc([N+](=O)[O-])c(N2CCNCC2)cc1Cl | 0.7 | > 14.5 | –
Cc1ccc(-c2nc3ccccc3s2)cc1NC(=O)c1cc([N+](=O)[O-])c(Cl)cc1Cl | 4.3 | – | –
Cc1ccc(-c2nc3ccccc3s2)cc1NC(=O)c1cc([N+](=O)[O-])c(NC2CCN(C)CC2)cc1Cl | 0.8 | 9.2 | –
COc1ccncc1C(=O)Nc1cc(-c2nc3ccccc3s2)ccc1C | 31 | – | –
O=C(Nc1cnc(Cl)c(Cl)c1)c1cc([N+](=O)[O-])c(F)cc1F | 0.2 | 1.6 | –
Cc1ccc(-c2nc3ccccc3s2)cc1NC(=O)c1ccc(F)nc1 | 6.4 | – | –
O=C(Nc1cccc(-c2nc3ccccc3o2)c1)c1cc([N+](=O)[O-])c(F)cc1F | 0.8 | 4.5 | –
Cc1ccc(-c2nc3ccccc3s2)cc1NC(=O)c1cc([N+](=O)[O-])c(Cl)cc1F | 2 | – | –
O=C(Nc1cccc(Cl)c1)c1ccc(F)c([N+](=O)[O-])c1 | 4 | – | –
Cc1ccc(-c2nc3ccccc3s2)cc1NC(=O)c1cc([N+](=O)[O-])c(NCCN(C)C)cc1Cl | 0.8 | 17.2 | –
N#Cc1ccc(NC(=O)c2ccc(N3CCNCC3)c([N+](=O)[O-])c2)cc1 | 5.4 | – | –
Cc1ccc(-c2nc3ccccc3o2)cc1NC(=O)c1cc([N+](=O)[O-])c(N2CCN(C)CC2)cc1Cl | 0.8 | 4.6 | –
Cc1ccc(-c2nc3ccccc3o2)cc1NC(=O)c1cc([N+](=O)[O-])c(F)cc1Cl | 0.4 | 16 | –
Cc1ccc(-c2nc3ccccc3s2)cc1NC(=O)c1ccc(Cl)c([N+](=O)[O-])c1 | 20 | – | –
